Test: organ radiation dose estimates, OLINDA 1.1, ICRP-60
Assay type: in vivo, human
Method in brief: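 Whole-body PET-MR ran as nine scans to 214 min. Organ VOIs were drawn in AMIDE, giving decay-corrected %IA per VOI; remainder = whole body minus measured organs. TIACs came from the exponential model (EXM) in OLINDA 1.1. Per-participant organ doses used 70 kg adult male or 55 kg female models in OLINDA 1.1. Effective dose (mSv) = organ absorbed doses × ICRP-60 tissue weighting factors.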

Compound: COC(=O)[C@@H](N)CC(=O)Nc1ccc2c(c1)Cc1cc([18F])ccc1-2 [[^18F]RP-115, methyl N^4-(7-[^18F]fluoro-9H-fluoren-2-yl)asparaginate]
- Estimated dose, Upper, lower intestine wall (Female n=4, mean±SD): 0.0160±0.0012 mGy/MBq
- Estimated dose, Urinary bladder wall (Female n=4, mean±SD): 0.0588±0.0438 mGy/MBq
- Estimated dose, Uterus (Female n=4, mean±SD): 0.0569±0.0512 mGy/MBq
- Effective dose (whole body) (M1 (326 MBq)): 6.74 mSv
- Estimated absorbed dose, Adrenals (M1 (326 MBq)): 6.51 mGy
- Estimated absorbed dose, Brain (M1 (326 MBq)): 5.63 mGy
- Estimated absorbed dose, Breasts (M1 (326 MBq)): 2.73 mGy
- Estimated absorbed dose, Gallbladder wall (M1 (326 MBq)): 9.08 mGy
- Estimated absorbed dose, Heart wall (M1 (326 MBq)): 8.79 mGy
- Estimated absorbed dose, Kidneys (M1 (326 MBq)): 72.0 mGy
- Estimated absorbed dose, Liver (M1 (326 MBq)): 16.0 mGy
- Estimated absorbed dose, Lower large intestine wall (M1 (326 MBq)): 3.45 mGy
- Estimated absorbed dose, Lungs (M1 (326 MBq)): 19.7 mGy
- Estimated absorbed dose, Muscle (M1 (326 MBq)): 3.00 mGy
- Estimated absorbed dose, Osteogenic cells (M1 (326 MBq)): 4.07 mGy
- Estimated absorbed dose, Pancreas (M1 (326 MBq)): 6.41 mGy
- Estimated absorbed dose, Red marrow (M1 (326 MBq)): 3.42 mGy
- Estimated absorbed dose, Remainder (M1 (326 MBq)): 4.10 mGy
- Estimated absorbed dose, Skin (M1 (326 MBq)): 2.10 mGy
- Estimated absorbed dose, Small intestine (M1 (326 MBq)): 13.8 mGy
- Estimated absorbed dose, Spleen (M1 (326 MBq)): 21.3 mGy
- Estimated absorbed dose, Stomach wall (M1 (326 MBq)): 4.33 mGy
- Estimated absorbed dose, Testes (M1 (326 MBq)): 2.12 mGy
- Estimated absorbed dose, Thymus (M1 (326 MBq)): 16.7 mGy
- Estimated absorbed dose, Thyroid (M1 (326 MBq)): 3.39 mGy
- Estimated absorbed dose, Upper, lower intestine wall (M1 (326 MBq)): 5.37 mGy
- Estimated absorbed dose, Urinary bladder wall (M1 (326 MBq)): 3.65 mGy
- Effective dose (whole body) (M2 (289 MBq)): 5.48 mSv
- Estimated absorbed dose, Adrenals (M2 (289 MBq)): 4.94 mGy
- Estimated absorbed dose, Brain (M2 (289 MBq)): 3.03 mGy
- Estimated absorbed dose, Breasts (M2 (289 MBq)): 2.26 mGy
- Estimated absorbed dose, Gallbladder wall (M2 (289 MBq)): 6.41 mGy
- Estimated absorbed dose, Heart wall (M2 (289 MBq)): 6.46 mGy
- Estimated absorbed dose, Kidneys (M2 (289 MBq)): 37.8 mGy
- Estimated absorbed dose, Liver (M2 (289 MBq)): 16.6 mGy
- Estimated absorbed dose, Lower large intestine wall (M2 (289 MBq)): 2.97 mGy
- Estimated absorbed dose, Lungs (M2 (289 MBq)): 11.0 mGy
- Estimated absorbed dose, Muscle (M2 (289 MBq)): 2.55 mGy
- Estimated absorbed dose, Osteogenic cells (M2 (289 MBq)): 3.58 mGy
- Estimated absorbed dose, Pancreas (M2 (289 MBq)): 4.30 mGy
- Estimated absorbed dose, Red marrow (M2 (289 MBq)): 2.76 mGy
- Estimated absorbed dose, Remainder (M2 (289 MBq)): 3.32 mGy
- Estimated absorbed dose, Skin (M2 (289 MBq)): 1.85 mGy
- Estimated absorbed dose, Small intestine (M2 (289 MBq)): 9.32 mGy
- Estimated absorbed dose, Spleen (M2 (289 MBq)): 7.24 mGy
- Estimated absorbed dose, Stomach wall (M2 (289 MBq)): 3.41 mGy
- Estimated absorbed dose, Testes (M2 (289 MBq)): 2.02 mGy
- Estimated absorbed dose, Thymus (M2 (289 MBq)): 4.68 mGy
- Estimated absorbed dose, Thyroid (M2 (289 MBq)): 2.23 mGy
- Estimated absorbed dose, Upper, lower intestine wall (M2 (289 MBq)): 4.24 mGy
- Estimated absorbed dose, Urinary bladder wall (M2 (289 MBq)): 4.70 mGy
- Effective dose (whole body) (M3 (70.3 MBq)): 1.52 mSv
- Estimated absorbed dose, Adrenals (M3 (70.3 MBq)): 1.21 mGy
- Estimated absorbed dose, Brain (M3 (70.3 MBq)): 0.820 mGy
- Estimated absorbed dose, Breasts (M3 (70.3 MBq)): 0.560 mGy
- Estimated absorbed dose, Gallbladder wall (M3 (70.3 MBq)): 1.35 mGy
- Estimated absorbed dose, Heart wall (M3 (70.3 MBq)): 1.79 mGy
- Estimated absorbed dose, Kidneys (M3 (70.3 MBq)): 12.7 mGy
- Estimated absorbed dose, Liver (M3 (70.3 MBq)): 2.61 mGy
- Estimated absorbed dose, Lower large intestine wall (M3 (70.3 MBq)): 0.670 mGy
- Estimated absorbed dose, Lungs (M3 (70.3 MBq)): 3.91 mGy
- Estimated absorbed dose, Muscle (M3 (70.3 MBq)): 0.605 mGy
- Estimated absorbed dose, Osteogenic cells (M3 (70.3 MBq)): 0.837 mGy
- Estimated absorbed dose, Pancreas (M3 (70.3 MBq)): 1.33 mGy
- Estimated absorbed dose, Red marrow (M3 (70.3 MBq)): 0.662 mGy
- Estimated absorbed dose, Remainder (M3 (70.3 MBq)): 0.780 mGy
- Estimated absorbed dose, Skin (M3 (70.3 MBq)): 0.434 mGy
- Estimated absorbed dose, Small intestine (M3 (70.3 MBq)): 1.61 mGy
- Estimated absorbed dose, Spleen (M3 (70.3 MBq)): 2.28 mGy
- Estimated absorbed dose, Stomach wall (M3 (70.3 MBq)): 0.815 mGy
- Estimated absorbed dose, Testes (M3 (70.3 MBq)): 0.479 mGy
- Estimated absorbed dose, Thymus (M3 (70.3 MBq)): 1.64 mGy
- Estimated absorbed dose, Thyroid (M3 (70.3 MBq)): 0.643 mGy
- Estimated absorbed dose, Upper, lower intestine wall (M3 (70.3 MBq)): 0.879 mGy
- Estimated absorbed dose, Urinary bladder wall (M3 (70.3 MBq)): 1.96 mGy
- Effective dose (whole body) (M4 (153 MBq)): 2.89 mSv
- Estimated absorbed dose, Adrenals (M4 (153 MBq)): 3.04 mGy
- Estimated absorbed dose, Brain (M4 (153 MBq)): 2.44 mGy
- Estimated absorbed dose, Breasts (M4 (153 MBq)): 1.31 mGy
- Estimated absorbed dose, Gallbladder wall (M4 (153 MBq)): 3.80 mGy
- Estimated absorbed dose, Heart wall (M4 (153 MBq)): 1.79 mGy
- Estimated absorbed dose, Liver (M4 (153 MBq)): 2.12 mGy
- Estimated absorbed dose, Lower large intestine wall (M4 (153 MBq)): 2.51 mGy
- Estimated absorbed dose, Lungs (M4 (153 MBq)): 4.01 mGy
- Estimated absorbed dose, Muscle (M4 (153 MBq)): 35.0 mGy
- Estimated absorbed dose, Osteogenic cells (M4 (153 MBq)): 5.85 mGy
- Estimated absorbed dose, Pancreas (M4 (153 MBq)): 1.52 mGy
- Estimated absorbed dose, Red marrow (M4 (153 MBq)): 2.02 mGy
- Estimated absorbed dose, Remainder (M4 (153 MBq)): 1.96 mGy
- Estimated absorbed dose, Skin (M4 (153 MBq)): 4.45 mGy
- Estimated absorbed dose, Small intestine (M4 (153 MBq)): 1.69 mGy
- Estimated absorbed dose, Spleen (M4 (153 MBq)): 2.12 mGy
- Estimated absorbed dose, Stomach wall (M4 (153 MBq)): 1.10 mGy
- Estimated absorbed dose, Testes (M4 (153 MBq)): 7.89 mGy
- Estimated absorbed dose, Thymus (M4 (153 MBq)): 1.19 mGy
- Estimated absorbed dose, Thyroid (M4 (153 MBq)): 7.36 mGy
- Estimated absorbed dose, Upper, lower intestine wall (M4 (153 MBq)): 2.17 mGy
- Estimated absorbed dose, Urinary bladder wall (M4 (153 MBq)): 2.81 mGy
- Effective dose (whole body) (Male n=4, mean±SD): 0.0196±0.0019 mSv/MBq
- Estimated dose, Adrenals (Male n=4, mean±SD): 0.0181±0.00135 mGy/MBq
- Estimated dose, Brain (Male n=4, mean±SD): 0.0135±0.00305 mGy/MBq
- Estimated dose, Breasts (Male n=4, mean±SD): 0.00801±0.000253 mGy/MBq
- Estimated dose, Gallbladder wall (Male n=4, mean±SD): 0.0230±0.00361 mGy/MBq
- Estimated dose, Heart wall (Male n=4, mean±SD): 0.0214±0.00739 mGy/MBq
- Estimated dose, Kidneys (Male n=4, mean±SD): 0.142±0.0804 mGy/MBq
- Estimated dose, Liver (Male n=4, mean±SD): 0.0392±0.0195 mGy/MBq
- Estimated dose, Lower, large intestine wall (Male n=4, mean±SD): 0.0114±0.00246 mGy/MBq
- Estimated dose, Lungs (Male n=4, mean±SD): 0.0446±0.0167 mGy/MBq
- Estimated dose, Muscle (Male n=4, mean±SD): 0.0589±0.100 mGy/MBq
- Estimated dose, Osteogenic cells (Male n=4, mean±SD): 0.0180±0.0114 mGy/MBq
- Estimated dose, Pancreas (Male n=4, mean±SD): 0.0156±0.00485 mGy/MBq
- Estimated dose, Red marrow (Male n=4, mean±SD): 0.0104±0.00124 mGy/MBq
- Estimated dose, Remainder (Male n=4, mean±SD): 0.0117±0.000634 mGy/MBq
- Estimated dose, Skin (Male n=4, mean±SD): 0.0114±0.0101 mGy/MBq
- Estimated dose, Small intestine (Male n=4, mean±SD): 0.0269±0.0137 mGy/MBq
- Estimated dose, Spleen (Male n=4, mean±SD): 0.0340±0.0226 mGy/MBq
- Estimated dose, Stomach wall (Male n=4, mean±SD): 0.0108±0.00294 mGy/MBq
- Estimated dose, Testes (Male n=4, mean±SD): 0.0169±0.0202 mGy/MBq
- Estimated dose, Thymus (Male n=4, mean±SD): 0.0245±0.0190 mGy/MBq
- Estimated dose, Thyroid (Male n=4, mean±SD): 0.0178±0.0175 mGy/MBq
- Estimated dose, Upper, lower intestine wall (Male n=4, mean±SD): 0.0142±0.00181 mGy/MBq
- Estimated dose, Urinary bladder wall (Male n=4, mean±SD): 0.0180±0.00704 mGy/MBq
